Source: ChEMBL document CHEMBL4346669, “Novel nannocystin A analogues as anticancer therapeutics: Synthesis, biological evaluations and structure-activity relationship studies” (Eur J Med Chem, 2019)
Active and inactive are the calls of the source.

Key:
A549 [1] = assay: Cell cycle arrest in human A549 cells assessed as accumulation at S phase at 30 nM after 24 hrs by propidium iodide/RNase A staining-based flow cytometric analysis (reference value: 12.57%); type: functional
A549 [2] = assay: Cell cycle arrest in human A549 cells assessed as accumulation at G2 phase at 30 nM after 24 hrs by propidium iodide/RNase A staining-based flow cytometric analysis (reference value: 30.02%); type: functional
MCF7 = assay: Antiproliferative activity against human MCF7 cells assessed as reduction in cell viability measured after 72 hrs by MTT assay; type: functional, cell-based; details: MCF7, 72 h
Method in brief: (§1)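 Cells seeded at 5×10^3 per well and cultured overnight, then exposed for 72 h at 37 °C to six concentrations from 10 µM down to 0.0001 µM (from 10 mM DMSO stock diluted in medium; vehicle 1% DMSO in PBS). MTT at 0.5 mg/mL was added for 4 h, formazan dissolved in DMSO, and A570 read. IC50 given as mean ± SD of three independent experiments.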

HCT-116 = assay: Antiproliferative activity against human HCT116 cells assessed as reduction in cell viability measured after 72 hrs by MTT assay; type: functional, cell-based
Method in brief: (§2)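 Cells seeded 5×10^3/well, cultured overnight, then exposed to 10, 1, 0.1, 0.01, 0.001 and 0.0001 µM (from 10 mM DMSO stocks diluted in medium; vehicle 1% DMSO PBS) for 72 h at 37 °C. Medium replaced with 0.5 mg/mL MTT for 4 h, formazan dissolved in DMSO, A570 read. IC50 as mean ± SD of three independent experiments.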

PC-3 = assay: Antiproliferative activity against human PC3 cells incubated for 72 hrs by 14C-thymidine incorporation assay; type: functional, cell-based; details: PC-3, 72 h
A549 [3] = assay: Induction of apoptosis in human A549 cells assessed as late apoptotic cells at 30 nM after 12 hrs by Annexin-V FITC/propidium iodide staining based flow cytometric analysis (reference value: 1.22%); type: functional
A549 [4] = assay: Antiproliferative activity against human A549 cells assessed as reduction in cell viability measured after 72 hrs by MTT assay; type: functional, cell-based; method in brief: as §2
A549 [5] = assay: Cell cycle arrest in human A549 cells assessed as accumulation at G1 phase at 30 nM after 24 hrs by propidium iodide/RNase A staining-based flow cytometric analysis (reference value: 57.41%); type: functional
MDA-MB-231 = assay: Antiproliferative activity against human MDA-MB-231 cells assessed as reduction in cell viability measured after 72 hrs by MTT assay; type: functional, cell-based; details: MDA-MB-231, 72 h; method in brief: as §1
HL-60 = assay: Antiproliferative activity against human HL60 cells incubated for 96 hrs by cell-titer-Glo luminescent assay; type: functional, cell-based; details: HL-60, 96 h
A549 [6] = assay: Induction of apoptosis in human A549 cells assessed as viable cells at 30 nM after 12 hrs by Annexin-V FITC/propidium iodide staining based flow cytometric analysis (reference value: 97.18%); type: functional; details: A549, 12 h, read-out: Activity
A549 [7] = assay: Induction of apoptosis in human A549 cells assessed as necrotic cells at 30 nM after 12 hrs by Annexin-V FITC/propidium iodide staining based flow cytometric analysis (reference value: 1.28%); type: functional
A-375 = assay: Antiproliferative activity against human A375 cells assessed as reduction in cell viability measured after 72 hrs by MTT assay; type: functional, cell-based; details: A-375, 72 h; method in brief: as §1
SH-SY5Y = assay: Antiproliferative activity against human SH-SY5Y cells assessed as reduction in cell viability measured after 72 hrs by MTT assay; type: functional, cell-based; method in brief: as §1
A549 [8] = assay: Induction of apoptosis in human A549 cells assessed as early apoptotic cells at 30 nM after 12 hrs by Annexin-V FITC/propidium iodide staining based flow cytometric analysis (reference value: 0.32%); type: functional
A549 [9] = assay: Inhibition of colony formation in human A549 cells at 10 nM incubated for 3 days followed by further incubation in drug-free medium and measured after 15 days by crystal violet staining-based inverted microscopic analysis; type: functional, cell-based
Method in brief: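 A549 cells were plated at 500 per well in 2 mL medium for 24 h, then treated for 3 days, with drug-free medium replaced every 3 days afterwards. At day 15 after plating, colonies were fixed in 95% ethanol for 15 min, stained with 0.1% crystal violet, and counted; a colony was defined as more than 100 cells. Mean ± SD of three independent experiments.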

A549 [10] = assay: Inhibition of elongation factor 1-alpha1 expression in human A549 cells at 100 nM after 24 hrs by Western blot analysis; type: functional
[11] = Homo sapiens, HCT-116, 72 h, read-out: IC50
[12] = Homo sapiens, A549, 72 h, read-out: IC50

Row | Compound | IC50 (HCT-116; [11]) | IC50 (A549 [4]; [12]) | further results
1 | CC[C@H](C)[C@H]1C(=O)N[C@H](Cc2cc(Cl)c(O)c(Cl)c2)C(=O)N[C@@H](C(C)(C)O)C(=O)O[C@H](c2ccccc2)[C@H](C)/C=C/C=C(\C)[C@H](OC)C[C@@H]2O[C@@]2(C)C(=O)N1C | 17 nM | 13.1 nM | Activity (A549 [1]): 7.38%; Activity (A549 [2]): 49.41%; IC50 (MCF7): 8.7 nM; IC50 (PC-3): 1 nM; Activity (A549 [3]): 22.88%; Activity (A549 [5]): 43.21%; IC50 (MDA-MB-231): 7.5 nM; IC50 (HL-60): 12 nM; viability at 0.03 µM (A549 [6]): 61.6%; Activity (A549 [7]): 11.44%; IC50 (A-375): 2.4 nM; IC50 (SH-SY5Y): 2.1 nM; Activity (A549 [8]): 4.11%; inhibition (A549 [9]): Active
2 | CO[C@@H]1C/C=C(\C)C(=O)N(C)[C@@H](C(C)C)C(=O)N[C@H](Cc2cc(Cl)c(O)c(Cl)c2)C(=O)N[C@@H](C(C)C)C(=O)O[C@H](c2ccccc2)[C@H](C)/C=C/C=C/1C | 42.1 nM | 21.6 nM | –
3 | CC[C@H](C)[C@H]1C(=O)N[C@H](Cc2cc(Cl)c(O)c(Cl)c2)C(=O)N[C@@H](C(C)(C)O)C(=O)O[C@H](c2ccccc2)[C@H](C)/C=C/C=C(\C)[C@H](OC)C/C=C(\C)C(=O)N1C | 16.7 nM | 10.1 nM | –
4 | CO[C@@H]1C/C=C(\C)C(=O)N(C)[C@@H](C(C)C)C(=O)N[C@H](Cc2cc(Cl)c(O)c(Cl)c2)C(=O)N[C@@H](CC(C)C)C(=O)O[C@H](c2ccccc2)[C@H](C)/C=C/C=C/1C | > 100 nM | > 100 nM | –
5 | CO[C@@H]1C/C=C(\C)C(=O)N(C)[C@@H](C(C)C)C(=O)N[C@H](Cc2ccccc2)C(=O)N[C@@H](C(C)C)C(=O)O[C@H](c2ccccc2)C/C=C/C=C/1C | > 100 nM | > 100 nM | –
6 | CO[C@@H]1C/C=C(\C)C(=O)N(C)[C@@H](C(C)C)C(=O)N[C@H](Cc2ccccc2)C(=O)N[C@@H](C(C)C)C(=O)O[C@H](c2ccccc2)[C@H](C)/C=C/C=C/1C | > 100 nM | > 100 nM | –
7 | CC[C@H](C)[C@H]1C(=O)N[C@H](Cc2ccccc2)C(=O)N[C@@H](C(C)(C)O)C(=O)O[C@H](c2ccccc2)[C@H](C)/C=C/C=C(\C)[C@H](OC)C[C@@H]2O[C@@]2(C)C(=O)N1C | 20.9 nM | 14.3 nM | –
8 | CO[C@@H]1C[C@@H]2O[C@@]2(C)C(=O)N(C)[C@@H](C(C)C)C(=O)N[C@H](Cc2cc(Cl)c(O)c(Cl)c2)C(=O)N[C@@H](C(C)(C)O)C(=O)O[C@H](c2ccccc2)[C@H](C)/C=C/C=C/1C | 6.7 nM | 3.5 nM | inhibition at 0.1 µM (A549 [10]; A549, 24 h): 100%
9 | CO[C@@H]1C/C=C(\C)C(=O)N(C)[C@@H](C(C)C)C(=O)N[C@H](Cc2ccc(O)cc2)C(=O)N[C@@H](C(C)C)C(=O)O[C@H](c2ccccc2)[C@H](C)/C=C/C=C/1C | 59.7 nM | 35.9 nM | –
10 | CO[C@@H]1C[C@@H]2O[C@@]2(C)C(=O)N[C@@H](C(C)C)C(=O)N[C@H](Cc2cc(Cl)c(O)c(Cl)c2)C(=O)N[C@@H](C(C)(C)O)C(=O)O[C@H](c2ccccc2)[C@H](C)/C=C/C=C/1C | – | – | IC50 (HCT-116; hct-116): Not Active; IC50 (A549 [4]; a549): Not Active; inhibition (A549 [10]): inactive
11 | CC[C@H](C)[C@@H]1NC(=O)[C@]2(C)O[C@H]2C[C@@H](OC)/C(C)=C/C=C/[C@@H](C)[C@@H](c2ccccc2)OC(=O)[C@H](C(C)(C)O)NC(=O)[C@@H](Cc2cc(Cl)c(O)c(Cl)c2)NC1=O | > 1000 nM | 557 nM | –
12 | CC[C@H](C)[C@H]1C(=O)N[C@H](Cc2cc(Cl)c(O)c(Cl)c2)C(=O)N[C@@H](C(C)(C)O)C(=O)O[C@H](c2ccccc2)C/C=C/C=C(\C)[C@H](OC)C[C@@H]2O[C@@]2(C)C(=O)N1C | 78.2 nM | 90.3 nM | –
13 | COc1cccc2c1C(=O)c1c(O)c3c(c(O)c1C2=O)C[C@@](O)(C(=O)CO)C[C@@H]3O[C@H]1C[C@H](N)[C@H](O)[C@H](C)O1 [DOXORUBICIN] | 366 nM | 459 nM | –
14 | CC[C@H](C)[C@H]1C(=O)N[C@H](Cc2cc(Cl)c(O)c(Cl)c2)C(=O)N[C@@H](C(C)C)C(=O)O[C@H](c2ccccc2)[C@H](C)/C=C/C=C(\C)[C@H](OC)C[C@@H]2O[C@@]2(C)C(=O)N1C | 10.5 nM | 3.2 nM | –
15 | CC/C1=C\C=C\[C@@H](C)[C@@H](c2ccccc2)OC(=O)[C@H](C(C)C)NC(=O)[C@@H](Cc2cc(Cl)c(O)c(Cl)c2)NC(=O)[C@H](C(C)C)N(C)C(=O)/C(C)=C/C[C@H]1OC | 60.3 nM | 13.1 nM | –
16 | CC[C@H](C)[C@H]1C(=O)N[C@H](Cc2cc(Cl)c(O)c(Cl)c2)C(=O)N[C@@H](C(C)(C)O)C(=O)O[C@H](c2ccccc2)[C@H](C)/C=C/C=C(\C)[C@H](OC)C/C=C/C(=O)N1C | 124 nM | 40.5 nM | –
17 | CC[C@H](C)[C@H]1C(=O)N[C@H](Cc2ccc(O)c(OC)c2)C(=O)N[C@@H](C(C)(C)O)C(=O)O[C@H](c2ccccc2)[C@H](C)/C=C/C=C(\C)[C@H](OC)C[C@@H]2O[C@@]2(C)C(=O)N1C | 25.2 nM | 3.7 nM | –
